In brackets after ≈: the same amount, converted by molar mass.
Assays:
Type in all cases: functional
Klebsiella pneumoniae [1] = assay: Antimicrobial activity against Klebsiella pneumoniae MTCC 3384 at 50 ug/ml after 24 hrs by disc diffusion method; details: MTCC 3384, 24 h, read-out: DIZ
Outline: (§1)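 Agar diffusion read-out is the diameter of the inhibition zone in mm. Each test was run in six replicates and reported as mean ± standard deviation, taken from at least three determinations.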

Aspergillus flavus [2] = assay: Antimicrobial activity against Aspergillus flavus MTCC 873 after 48 hrs by microdilution method; details: MTCC 873, 48 h
Outline: (§2)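 The minimal inhibitory concentration was determined by dilution, alongside minimal bactericidal concentration for bacterial strains and minimal fungicidal concentration for fungal strains. Tests were run in six replicates, and the value is the mean of at least three determinations.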

Aspergillus niger [3] = assay: Antimicrobial activity against Aspergillus niger MTCC 281 at 100 ug/ml after 48 hrs by disc diffusion method; details: MTCC 281, 48 h, read-out: DIZ; outline: as §1
Staphylococcus aureus [4] = assay: Antimicrobial activity against Staphylococcus aureus MTCC 96 after 24 hrs by microdilution method; details: MTCC 96, 24 h; outline: as §2
Escherichia coli [5] = assay: Antimicrobial activity against Escherichia coli MTCC 724 after 24 hrs by microdilution method; details: MTCC 724, 24 h; outline: as §2
Bacillus cereus [6] = assay: Antimicrobial activity against Bacillus cereus MTCC 8372 at 50 ug/ml after 24 hrs by disc diffusion method; details: MTCC 8372, 24 h, read-out: DIZ; outline: as §1
Staphylococcus aureus [7] = assay: Antimicrobial activity against Staphylococcus aureus MTCC 96 at 100 ug/ml after 24 hrs by disc diffusion method; details: MTCC 96, 24 h, read-out: DIZ; outline: as §1
Fusarium verticillioides [8] = assay: Antimicrobial activity against Fusarium moniliforme MTCC 156 at 50 ug/ml after 48 hrs by disc diffusion method; details: MTCC 156, 48 h, read-out: DIZ; outline: as §1
Fusarium verticillioides [9] = assay: Antimicrobial activity against Fusarium moniliforme MTCC 156 at 100 ug/ml after 48 hrs by disc diffusion method; details: MTCC 156, 48 h, read-out: DIZ; outline: as §1
Fusarium oxysporum [10] = assay: Antimicrobial activity against Fusarium oxysporum MTCC 284 at 50 ug/ml after 48 hrs by disc diffusion method; details: MTCC 284, 48 h, read-out: DIZ; outline: as §1
Aspergillus niger [11] = assay: Antimicrobial activity against Aspergillus niger MTCC 281 at 50 ug/ml after 48 hrs by disc diffusion method; details: MTCC 281, 48 h, read-out: DIZ; outline: as §1
Aspergillus niger [12] = assay: Antimicrobial activity against Aspergillus niger MTCC 281 after 48 hrs by microdilution method; details: MTCC 281, 48 h; outline: as §2
Bacillus cereus [13] = assay: Antimicrobial activity against Bacillus cereus MTCC 8372 after 24 hrs by microdilution method; details: MTCC 8372, 24 h; outline: as §2
Fusarium oxysporum [14] = assay: Antimicrobial activity against Fusarium oxysporum MTCC 284 after 48 hrs by microdilution method; details: MTCC 284, 48 h; outline: as §2
Aspergillus flavus [15] = assay: Antimicrobial activity against Aspergillus flavus MTCC 873 at 50 ug/ml after 48 hrs by disc diffusion method; details: MTCC 873, 48 h, read-out: DIZ; outline: as §1
Klebsiella pneumoniae [16] = assay: Antimicrobial activity against Klebsiella pneumoniae MTCC 3384 after 24 hrs by microdilution method; details: MTCC 3384, 24 h; outline: as §2
Aspergillus flavus [17] = assay: Antimicrobial activity against Aspergillus flavus MTCC 873 at 100 ug/ml after 48 hrs by disc diffusion method; details: MTCC 873, 48 h, read-out: DIZ; outline: as §1
Bacillus cereus [18] = assay: Antimicrobial activity against Bacillus cereus MTCC 8372 at 100 ug/ml after 24 hrs by disc diffusion method; details: MTCC 8372, 24 h, read-out: DIZ; outline: as §1
Fusarium verticillioides [19] = assay: Antimicrobial activity against Fusarium moniliforme MTCC 156 after 48 hrs by microdilution method; details: MTCC 156, 48 h; outline: as §2
Klebsiella pneumoniae [20] = assay: Antimicrobial activity against Klebsiella pneumoniae MTCC 3384 at 100 ug/ml after 24 hrs by disc diffusion method; details: MTCC 3384, 24 h, read-out: DIZ; outline: as §1
Escherichia coli [21] = assay: Antimicrobial activity against Escherichia coli MTCC 724 at 50 ug/ml after 24 hrs by disc diffusion method; details: MTCC 724, 24 h, read-out: DIZ; outline: as §1
Fusarium oxysporum [22] = assay: Antimicrobial activity against Fusarium oxysporum MTCC 284 at 100 ug/ml after 48 hrs by disc diffusion method; details: MTCC 284, 48 h, read-out: DIZ; outline: as §1
Staphylococcus aureus [23] = assay: Antimicrobial activity against Staphylococcus aureus MTCC 96 at 50 ug/ml after 24 hrs by disc diffusion method; details: MTCC 96, 24 h, read-out: DIZ; outline: as §1
Escherichia coli [24] = assay: Antimicrobial activity against Escherichia coli MTCC 724 at 100 ug/ml after 24 hrs by disc diffusion method; details: MTCC 724, 24 h, read-out: DIZ; outline: as §1

| SMILES | zone of inhibition at 50 µg/mL (Klebsiella pneumoniae [1]) [mm] | MFC (Aspergillus flavus [2]) [mg/L] | MIC (Aspergillus flavus [2]) [mg/L] | zone of inhibition at 100 µg/mL (Aspergillus niger [3]) [mm] | MBC (Staphylococcus aureus [4]) [mg/L] | MIC (Staphylococcus aureus [4]) [mg/L] | MBC (Escherichia coli [5]) [mg/L] | MIC (Escherichia coli [5]) [mg/L] | zone of inhibition at 50 µg/mL (Bacillus cereus [6]) [mm] | zone of inhibition at 100 µg/mL (Staphylococcus aureus [7]) [mm] | zone of inhibition at 50 µg/mL (Fusarium verticillioides [8]) [mm] | zone of inhibition at 100 µg/mL (Fusarium verticillioides [9]) [mm] | zone of inhibition at 50 µg/mL (Fusarium oxysporum [10]) [mm] | zone of inhibition at 50 µg/mL (Aspergillus niger [11]) [mm] | MFC (Aspergillus niger [12]) [mg/L] | MIC (Aspergillus niger [12]) [mg/L] | MBC (Bacillus cereus [13]) [mg/L] | MIC (Bacillus cereus [13]) [mg/L] | MFC (Fusarium oxysporum [14]) [mg/L] | MIC (Fusarium oxysporum [14]) [mg/L] | also measured |
| --- | --- | --- | --- | --- | --- | --- | --- | --- | --- | --- | --- | --- | --- | --- | --- | --- | --- | --- | --- | --- | --- |
| Cc1c(C(=O)NNC(=O)c2ccccc2)c(-c2ccccc2)nn1-c1ccccc1 | 8 | 275 (≈ 694 µM) | 50 (≈ 126 µM) | 14 | 200 (≈ 504 µM) | 25 (≈ 63.1 µM) | 190 (≈ 479 µM) | 25 (≈ 63.1 µM) | 8 | 18 | 6 | 9 | 8 | 8 | 215 (≈ 542 µM) | 30 (≈ 75.7 µM) | 180 (≈ 454 µM) | 25 (≈ 63.1 µM) | 260 (≈ 656 µM) | 40 (≈ 101 µM) | zone of inhibition at 50 µg/mL (Aspergillus flavus [15]): 10 mm; MBC (Klebsiella pneumoniae [16]): 200 mg/L (≈ 504 µM); MIC (Klebsiella pneumoniae [16]): 25 mg/L (≈ 63.1 µM); zone of inhibition at 100 µg/mL (Aspergillus flavus [17]): 12 mm; zone of inhibition at 100 µg/mL (Bacillus cereus [18]): 16 mm; MFC (Fusarium verticillioides [19]): 260 mg/L (≈ 656 µM); MIC (Fusarium verticillioides [19]): 50 mg/L (≈ 126 µM); zone of inhibition at 100 µg/mL (Klebsiella pneumoniae [20]): 14 mm; zone of inhibition at 50 µg/mL (Escherichia coli [21]): 13 mm; zone of inhibition at 100 µg/mL (Fusarium oxysporum [22]): 10 mm; zone of inhibition at 50 µg/mL (Staphylococcus aureus [23]): 6 mm; zone of inhibition at 100 µg/mL (Escherichia coli [24]): 18 mm |
| Cc1c(-c2nnc(-c3ccccc3)o2)c(-c2ccccc2)nn1-c1ccccc1 | 6 | 280 (≈ 740 µM) | 40 (≈ 106 µM) | 8 | 240 (≈ 634 µM) | 35 (≈ 92.5 µM) | 260 (≈ 687 µM) | 40 (≈ 106 µM) | 5 | 7 | 4 | 6 | 3 | 5 | 270 (≈ 713 µM) | 45 (≈ 119 µM) | 230 (≈ 608 µM) | 35 (≈ 92.5 µM) | 275 (≈ 727 µM) | 50 (≈ 132 µM) | zone of inhibition at 50 µg/mL (Aspergillus flavus [15]): 4 mm; MBC (Klebsiella pneumoniae [16]): 220 mg/L (≈ 581 µM); MIC (Klebsiella pneumoniae [16]): 30 mg/L (≈ 79.3 µM); zone of inhibition at 100 µg/mL (Aspergillus flavus [17]): 8 mm; zone of inhibition at 100 µg/mL (Bacillus cereus [18]): 9 mm; MFC (Fusarium verticillioides [19]): 290 mg/L (≈ 766 µM); MIC (Fusarium verticillioides [19]): 55 mg/L (≈ 145 µM); zone of inhibition at 100 µg/mL (Klebsiella pneumoniae [20]): 14 mm; zone of inhibition at 50 µg/mL (Escherichia coli [21]): 5 mm; zone of inhibition at 100 µg/mL (Fusarium oxysporum [22]): 8 mm; zone of inhibition at 50 µg/mL (Staphylococcus aureus [23]): 6 mm; zone of inhibition at 100 µg/mL (Escherichia coli [24]): 6 mm |
